Published values of several laboratories.
Protocols differ between the studies behind these lines.
Target: Death-associated protein kinase 1 (DAPK1, Homo sapiens, UniProt P53355)

O=c1[nH]c2ccccc2n1C1CCN(Cc2ccc(-c3[nH]c4cc5ncnc5cc4nc3-c3ccccc3)cc2)CC1
remaining signal (cell-free assay; 0.5 µM): 82.9%

Cn1cc(-c2cc(F)cc(N3CCn4c(cc5c4CCCC5)C3=O)c2CO)cc(Nc2ccc(N3CCN(C4COC4)CC3)cn2)c1=O
inhibition (enzyme activity, inhibitor; 0.1 µM): 8%

COc1cc(Nc2ncc(F)c(Nc3ccc4c(n3)NC(=O)C(C)(C)O4)n2)cc(OC)c1OC
inhibition (binding, competition with immobilised ligand; 10 µM): 97%

Cn1cc(-c2cccc(N3CCc4c(sc5c4CC(C)(C)C5)C3=O)c2CO)cc(Nc2ccncn2)c1=O
inhibition (enzyme activity, inhibitor; 1 µM): 1%

Nc1ncc(-c2nc(N3CCOCC3)nc(N3CCOCC3)n2)c(C(F)F)n1
remaining binding (binding, competition with immobilised ligand; 10 µM): 94%

COc1ncccc1-c1cnn2ccc(N3CCN(C(=O)OC(C)C)CC3)nc12
remaining binding (binding, competition with immobilised ligand; 1 µM): 82%

Cn1cncc1[C@](O)(COc1ccc(C#N)cc1-c1ccc(OC(F)(F)F)cc1)c1ccc(C#N)cc1
remaining binding (cell-free assay, competition with immobilised ligand; 1 µM): 84%

CC(C)(C)c1cc(C=C(C#N)C#N)cc(Br)c1O
remaining activity (enzyme activity, inhibitor; 0.5 µM): 85.9%

Cc1nn(C)cc1-c1nc2c(N3CCN(Cc4ccc(Cl)cc4)CC3)c(Cl)cnc2[nH]1
remaining binding (binding, competition with immobilised ligand; 1 µM): 80%
